The results in this text go back to ChEMBL document CHEMBL2177098, “Synthesis and evaluation of novel ¹⁸F labeled 2-pyridinylbenzoxazole and 2-pyridinylbenzothiazole derivatives as ligands for positron emission tomography (PET) imaging of β-amyloid plaques” (J Med Chem, 2012).

The species entered for assay [1] is Mus musculus. As to the kind of experiment: Binding affinity to amyloid beta plaques in transgenic C57BL6 mouse cortex expressing APP Swedish mutant/PSEN1 at 370 KBq/100 ul after 1 hr by thioflavinS-staining method. The settings on record: tested as the 18F-labelled form. Summed up:
(§1)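 Paraffin brain sections from 12-month-old Tg mice (C57BL6, APPswe/PSEN1) and age-matched controls, deparaffinized through xylene and graded ethanol, then PBS (0.2 M, pH 7.4) 30 min. Incubated with 18F tracer (370 KBq per 100 μL) 1 h at room temperature, washed in 40% EtOH, rinsed in water, then phosphor plate exposure 2 h. The same sections were afterwards stained with 0.125% thioflavin S in 10% EtOH for 3 min and washed in 40% EtOH.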

The species entered for assay [2] is Mus musculus. The experiment in a line: Binding affinity to amyloid beta plaques in transgenic C57BL6 mouse hippocampus expressing APP Swedish mutant/PSEN1 at 370 KBq/100 ul after 1 hr by autoradiographic analysis. It counts as tissue-based. The settings on record: tested as the 18F-labelled form. The essentials:
as §1

The nature of assay [3]: Displacement of [125I]-IMPY from amyloid beta (1 to 42) fibrils after 2 hrs by gamma-counting analysis. The essentials:
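Competition binding with aggregated Aβ1-42 fibrils and [125I]IMPY (60000−100000 cpm/100 μL) in 0.05% BSA (1 mL total); inhibitors 10⁻⁴−10^−8.5 M in ethanol. Incubated 37 °C for 2 h, then GF/B vacuum filtration with PBS (0.02 M, pH 7.4) washes and γ counting. Three repeats; IC50 converted to Ki by Cheng−Prusoff.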

Assay [4] is filed under the species Mus musculus. The experiment in a line: Binding affinity to amyloid beta plaques in transgenic C57BL6 mouse hippocampus expressing APP Swedish mutant/PSEN1 at 370 KBq/100 ul after 1 hr by thioflavinS-staining method. The format is tissue-based. The settings on record: tested as the 18F-labelled form. Summed up:
as §1

Assay [5] is filed under the species Mus musculus. The experiment in a line: Binding affinity to amyloid beta plaques in transgenic C57BL6 mouse cortex expressing APP Swedish mutant/PSEN1 at 370 KBq/100 ul after 1 hr by autoradiographic analysis. The settings on record: tested as the 18F-labelled form. Summed up: as §1

The structures appear in SMILES notation. pKi: −log10 of the molar value. Calls of active or inactive are those of the source. No cut-off for these calls is given here.

As usually defined, the pKi is the Ki on a negative log10 scale, so that one unit is a factor of ten. As for `CN(C)c1ccc(-c2nc3cc(OCCOCCOCCF)ccc3o2)cn1`, the outcome in the assay filed under Mus musculus [1], in the assay listed under Mus musculus [2], in the assay listed under Mus musculus [4] and in the assay filed under Mus musculus [5] was Active. The same compound had a pKi in assay [3] of 8.00.
In turn, `CNc1ccc(-c2nc3cc(OCCOCCF)ccc3o2)cn1` gave a negative-log Ki (pKi) in assay [3] of 6.99.
